Assay results as given in ChEMBL document CHEMBL1139230, “New beta-alanine derivatives are orally available glucagon receptor antagonists” (J Med Chem, 2007).
Activity calls are given as the source filed them. No cut-off for these calls is given here.

What was measured:
[1] = target: Glucagon receptor (Homo sapiens, UniProt P47871); assay: Inhibition of human cloned glucagon receptor expressed in BHK cells; assay type: cell-based
Summary of the method: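 Binding performed on plasma membranes from BHK cells expressing the cloned human glucagon receptor; IC50 values determined.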

[2] = system: Liver microsomes; assay: Metabolic turnover in rat liver microsomes at 10 uM; assay type: ADME, Microsome
Summary of the method: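 Metabolic rate estimated by incubating compounds with rat liver microsomes, used to rank metabolic stability.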

[3] = target: Glucagon-like peptide 1 receptor (Homo sapiens, UniProt P43220); assay: Inhibition of GLP1 receptor
[4] = Metabolic stability in rat at 2 mg/kg, iv; assay type: ADME, organism-based; parameters: dose 2 mg/kg, route intravenous; settings: in vivo
Summary of the method: (§1)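 Rats given the compound at 4 mg/kg orally and 2 mg/kg intravenously. Plasma profiles yielded Cmax, Tmax, AUC, oral availability (F) and plasma half-life; half-life was taken from the iv dose.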

[5] = Tmax in rat at 4 mg/kg, po and 2 mg/kg, iv; assay type: ADME, organism-based; settings: in vivo; summary of the method: as §1
[6] = Bioavailability in rat at 4 mg/kg, po; assay type: ADME, organism-based; settings: in vivo; summary of the method: as §1
[7] = Cmax in rat at 4 mg/kg, po and 2 mg/kg, iv; assay type: ADME, organism-based; settings: in vivo; summary of the method: as §1
[8] = system: Rattus norvegicus; assay: AUC in rat at 4 mg/kg, po and 2 mg/kg, iv; assay type: ADME, organism-based, Plasma; settings: in vivo; summary of the method: as §1
[9] = target: Glucagon receptor (Rattus norvegicus, UniProt P30082); assay: Inhibition of rat glucagon receptor
[10] = system: Mus musculus; assay: Reduction of blood glucose level in Umea ob/ob mouse at 100 mg/kg, po after 24 hrs; assay type: functional
Summary of the method: (§2)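 ob/ob mice (n = 6 per group), vehicle or compound at 100 mg/kg po. Blood glucose was measured before dosing and again at 2, 4, 6 and 24 h; the change from the predose value was reported.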

[11] = system: Mus musculus; assay: Reduction of blood glucose level in Umea ob/ob mouse at 100 mg/kg, po after 2 hrs; assay type: functional; summary of the method: as §2
[12] = system: Rattus norvegicus; assay: Reduction of blood glucose level in glucagon-challenged iv dosed Sprague-Dawley rat; assay type: functional, organism-based
Summary of the method: (§3)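 Rats were anesthetized and given the compound intravenously over a range of doses, 5 min before an exogenous glucagon load of 3 µg/kg. The read-out was the glucagon-stimulated rise in blood glucose.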

[13] = system: Mus musculus; assay: Reduction of blood glucose level in Umea ob/ob mouse at 100 mg/kg, po after 4 hrs; assay type: functional; summary of the method: as §2
[14] = Metabolic stability in iv dosed dog; assay type: ADME, organism-based, Canis lupus familiaris; settings: in vivo
Summary of the method: (§4)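 Dogs dosed orally and intravenously; oral availability and half-life after iv dosing determined.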

[15] = Bioavailability in orally dosed dog; assay type: ADME, organism-based, Canis lupus familiaris; settings: in vivo, po; summary of the method: as §4
[16] = system: Mus musculus; assay: Reduction of blood glucose level in Umea ob/ob mouse at 100 mg/kg, po after 6 hrs; assay type: functional; summary of the method: as §2
[17] = system: Mus musculus; assay: Reduction in cumulative food intake in Umea ob/ob mouse at 100 mg/kg, po; assay type: functional
Summary of the method: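 ob/ob mice given vehicle or compound at 100 mg/kg po; cumulative food intake per mouse recorded from 6 to 24 h postdose.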

[18] = system: Mus musculus; assay: Blood glucose level in Umea ob/ob mouse at 100 mg/kg, po
[19] = organism: Homo sapiens; assay: Selectivity for glucagon receptor over GLP1 receptor
[20] = system: Rattus norvegicus; assay: Reduction of blood glucose level in glucagon-challenged iv dosed Sprague-dawley rat at > 3 mg/kg; assay type: functional, organism-based; parameters: dose 3 mg/kg
Summary of the method: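 Anesthetized rats received the compound intravenously across a range of doses 5 min before a 3 µg/kg glucagon load. The rise in blood glucose was followed.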

[21] = system: Rattus norvegicus; assay: Reduction of blood glucose level in glucagon-challenged iv dosed Sprague-Dawley rat at 3 mg/kg; assay type: functional, organism-based; parameters: dose 3 mg/kg; summary of the method: as §3

Chain of Glucagon receptor (Homo sapiens, UniProt P47871) (P47871 whole entry): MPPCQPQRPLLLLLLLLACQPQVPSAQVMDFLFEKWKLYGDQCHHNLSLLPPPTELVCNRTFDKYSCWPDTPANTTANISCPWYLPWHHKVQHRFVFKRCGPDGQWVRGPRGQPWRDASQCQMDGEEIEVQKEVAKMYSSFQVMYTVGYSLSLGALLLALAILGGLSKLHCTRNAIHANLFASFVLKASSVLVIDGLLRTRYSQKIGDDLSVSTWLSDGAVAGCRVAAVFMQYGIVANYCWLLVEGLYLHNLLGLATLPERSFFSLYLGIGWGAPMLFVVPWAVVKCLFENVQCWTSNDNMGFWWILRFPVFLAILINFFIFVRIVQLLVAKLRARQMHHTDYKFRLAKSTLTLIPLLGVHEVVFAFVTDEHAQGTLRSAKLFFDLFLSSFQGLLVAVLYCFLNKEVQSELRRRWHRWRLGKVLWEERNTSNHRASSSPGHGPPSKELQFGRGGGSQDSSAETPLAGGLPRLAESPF
Chain of Glucagon-like peptide 1 receptor (P43220 whole entry): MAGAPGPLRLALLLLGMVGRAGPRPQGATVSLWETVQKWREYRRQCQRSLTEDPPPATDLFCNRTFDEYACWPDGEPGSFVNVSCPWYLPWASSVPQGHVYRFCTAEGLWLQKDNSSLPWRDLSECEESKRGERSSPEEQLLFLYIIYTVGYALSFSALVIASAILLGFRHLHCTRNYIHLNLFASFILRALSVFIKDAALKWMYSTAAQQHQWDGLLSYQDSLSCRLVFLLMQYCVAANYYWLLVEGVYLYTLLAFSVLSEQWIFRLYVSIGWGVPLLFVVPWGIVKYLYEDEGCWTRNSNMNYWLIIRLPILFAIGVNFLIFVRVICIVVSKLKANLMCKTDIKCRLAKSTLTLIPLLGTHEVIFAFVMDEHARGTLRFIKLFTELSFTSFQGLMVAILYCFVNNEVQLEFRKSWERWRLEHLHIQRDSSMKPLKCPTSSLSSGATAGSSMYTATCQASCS
Chain of Glucagon receptor (Rattus norvegicus, UniProt P30082) (P30082 whole entry): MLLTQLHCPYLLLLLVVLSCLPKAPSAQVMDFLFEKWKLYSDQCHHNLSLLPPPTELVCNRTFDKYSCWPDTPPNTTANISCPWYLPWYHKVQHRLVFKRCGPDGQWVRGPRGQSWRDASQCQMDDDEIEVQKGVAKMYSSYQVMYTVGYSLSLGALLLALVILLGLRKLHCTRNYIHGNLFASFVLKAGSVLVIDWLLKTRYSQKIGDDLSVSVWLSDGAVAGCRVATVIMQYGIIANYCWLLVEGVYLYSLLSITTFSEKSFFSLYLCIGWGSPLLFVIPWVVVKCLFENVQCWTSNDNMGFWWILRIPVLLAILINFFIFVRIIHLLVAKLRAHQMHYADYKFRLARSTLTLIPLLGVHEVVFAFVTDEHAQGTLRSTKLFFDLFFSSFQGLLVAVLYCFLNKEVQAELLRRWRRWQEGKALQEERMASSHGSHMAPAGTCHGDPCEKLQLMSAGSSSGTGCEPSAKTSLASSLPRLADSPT

## CCCCc1ccc(NC(=O)N(Cc2ccc(C(=O)NCCC(=O)O)cc2)C2Cc3ccccc3C2)cc1
[1]
  IC50: 0.179 µM

## CC(C)(C)C1CCC(N(Cc2ccc(C(=O)NCCCC(=O)O)cc2)C(=O)Nc2ccc(OC(F)(F)F)cc2)CC1 (centres undefined)
[1]
  IC50: > 10 µM

## CNC(=O)C1CCC(N(Cc2ccc(C(=O)NCCC(=O)O)cc2)C(=O)Nc2ccc(OC(F)(F)F)cc2)CC1 (centres undefined)
[1]
  IC50: > 10 µM

## CC(C)(C)[C@H]1CC[C@H](N(Cc2ccc(C(=O)NCCC(=O)O)cc2)C(=O)Nc2ccc(C#N)cc2)CC1
[1]
  IC50: 1.05 µM

## CC(C)(C)C1CCC(N(Cc2ccc(C(=O)NCC(=O)O)cc2)C(=O)Nc2ccc(OC(F)(F)F)cc2)CC1 (centres undefined)
[1]
  IC50: 1.7 µM

## CC(C)(C)[C@H]1CC[C@H](N(Cc2ccc(C(=O)NCCC(=O)O)cc2)C(=O)Nc2cc(C(F)(F)F)cc(C(F)(F)F)c2)CC1
[2]
  Activity: 139 pmol/min

## CC(C)(CC(=O)O)NC(=O)c1ccc(CN(C(=O)Nc2ccc(OC(F)(F)F)cc2)C2CCC(C(C)(C)C)CC2)cc1 (centres undefined)
[1]
  IC50: > 10 µM

## CC(C)(C)C1CCC(N(Cc2ccc(C(=O)NCC(=O)NO)cc2)C(=O)Nc2ccc(OC(F)(F)F)cc2)CC1 (centres undefined)
[1]
  IC50: 2.96 µM

## COC1CCC(N(Cc2ccc(C(=O)NCCC(=O)O)cc2)C(=O)Nc2ccc(OC(F)(F)F)cc2)CC1 (centres undefined)
[1]
  IC50: > 10 µM

## CCCC1CCC(N(Cc2ccc(C(=O)NCCC(=O)O)cc2)C(=O)Nc2ccc(OC(F)(F)F)cc2)CC1 (centres undefined)
[1]
  IC50: 0.122 µM

## CCCCC(CC)N(Cc1ccc(C(=O)NCCC(=O)O)cc1)C(=O)Nc1ccc(OC(F)(F)F)cc1 (centres undefined)
[1]
  IC50: 0.141 µM

## CC(C)(C)[C@H]1CC[C@H](N(Cc2ccc(C(=O)NCCC(=O)O)cc2)C(=O)Nc2ccc(Cl)c(Cl)c2)CC1
[2]
  Activity: 232 pmol/min

## O=C(O)CCNC(=O)c1ccc(CN(CCC(c2ccccc2)c2ccccc2)C(=O)c2ccc(Cl)nc2)cc1
[3]
  IC50: 100 µM
[1]
  IC50: 7 µM

## O=C(O)CCNC(=O)c1ccc(CN(C(=O)Nc2ccc(OC(F)(F)F)cc2)C2CCC(C(=O)O)CC2)cc1 (centres undefined)
[1]
  IC50: > 10 µM

## CC(C)(C)[C@H]1CC[C@H](N(Cc2ccc(C(=O)NCCC(=O)O)cc2)C(=O)Nc2ccc(OC(F)(F)F)cc2C#N)CC1
[1]
  IC50: 0.056 µM
[2]
  Activity: 63 pmol/min

## O=C(O)CCNC(=O)c1ccc(CN(C(=O)Nc2ccc(OC(F)(F)F)cc2)c2ccc(C3CCCCC3)cc2)cc1
[4]
  half-life: 1.07 h
[5]
  Tmax: 4 h
[6]
  bioavailability: 54%
[7]
  Cmax: 316 ng/mL
[1]
  IC50: 0.061 µM
[8]
  AUC: 1600 ng·h/mL

## O=C(O)CCNC(=O)c1ccc(CN(C(=O)Nc2cc(Cl)cc(Cl)c2)c2ccc(C3=CCCCC3)cc2)cc1
[4]
  half-life: 1.37 h
[9]
  IC50: 0.122 µM
[3]
  IC50: 4.9 µM
[10]
  Activity: 1.8 mM
[5]
  Tmax: 1 h
[11]
  Activity: 6.8 mM
[6]
  bioavailability: 69%
[7]
  Cmax: 275 ng/mL
[12]
  Activity: Dose-dependent effect
[13]
  Activity: 8.4 mM
[14]
  half-life: 1.53 h
[1]
  IC50: 0.027 µM
[15]
  bioavailability: 65%
[16]
  Activity: 9.5 mM
[17]
  Activity: 8.4 g
[8]
  AUC: 2970 ng·h/mL
[18]
  Activity: 18.3 mM
[19]
  Selectivity ratio: 180
[20]
  Activity: Active

## O=C(O)CCNC(=O)c1ccc(CN(C(=O)Nc2ccc(SC(F)(F)F)cc2)C2Cc3ccccc3C2)cc1
[1]
  IC50: 0.262 µM

## O=C(O)CCNC(=O)c1ccc(CN(CC(c2ccccc2)c2ccccc2)C(=O)c2csc3ccc(Cl)cc23)cc1
[1]
  IC50: 0.116 µM

## COCCCNC(=O)c1ccc(CN(C(=O)Nc2ccc(OC(F)(F)F)cc2)C2CCC(C(C)(C)C)CC2)cc1 (centres undefined)
[1]
  IC50: > 10 µM

## CC(C)(C)C1CCC(N(Cc2ccc(C(=O)NCCC(N)=O)cc2)C(=O)Nc2ccc(OC(F)(F)F)cc2)CC1 (centres undefined)
[1]
  IC50: > 10 µM

## O=C(O)CCNC(=O)c1ccc(CN(C(=O)Nc2ccc(OC(F)(F)F)cc2)C2CCC(C(=O)NCC3CC3)CC2)cc1 (centres undefined)
[1]
  IC50: > 10 µM

## CC(C)(C)[C@H]1CC[C@H](N(Cc2ccc(C(=O)NCCC(=O)O)cc2)C(=O)Nc2ccc(C#N)cc2OC(F)(F)F)CC1
[2]
  Activity: 130 pmol/min

## CC(C)(C)C1CCC(N(Cc2ccc(C(=O)N3CCCC(C(=O)O)C3)cc2)C(=O)Nc2ccc(OC(F)(F)F)cc2)CC1 (centres undefined)
[1]
  IC50: 1 µM

## CC(C)(C)[C@H]1CC[C@H](N(Cc2ccc(C(=O)NCCC(=O)O)cc2)C(=O)Nc2ccc(OC(F)(F)F)cc2)CC1
[4]
  half-life: 1.5 h
[9]
  IC50: 0.056 µM
[3]
  IC50: 1 µM
[5]
  Tmax: 1 h
[6]
  bioavailability: 17%
[7]
  Cmax: 106 ng/mL
[12]
  Activity: Dose-dependent effect
[14]
  half-life: 1.68 h
[1]
  IC50: 0.055 µM
[15]
  bioavailability: 10%
[2]
  Activity: 100 pmol/min
[8]
  AUC: 217 ng·h/mL
[21]
  Activity: Active

## CC(C)c1ccc(NC(=O)N(Cc2ccc(C(=O)NCCC(=O)O)cc2)[C@H]2CC[C@H](C(C)(C)C)CC2)cc1
[4]
  half-life: 0.333 h
[5]
  Tmax: 0.25 h
[6]
  bioavailability: 2%
[7]
  Cmax: 40 ng/mL
[1]
  IC50: 0.035 µM
[2]
  Activity: 283 pmol/min
[8]
  AUC: 43.3 ng·h/mL
